# tolC growth inh – growth inhibitors of E. coli BW25113 tolC mutant. 65,000 compounds, 2.2% hits. OD615. growth inhibition, % at 10 µM (by protocol). AID 573;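 active = growth inhibition at or above a cutoff equal to the mean over every tested compound plus 3 SD, cut at about 60% in these data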;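 also: growth measured after 20 h incubation at 37 °C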
#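 Doses: one dose of 10 µM final / Material: E. coli BW25113 ΔtolC::kan, tolC deletion mutant strain / Buffer or medium: LB with kanamycin 50 µg/mL / Evaluation: percent growth inhibition / Detection: optical density read at 615 nm / Incubation: 37 °C, 20 h exposure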
# Ecoli WT expand – growth inhibitors of E. coli BW25113 wild type; AID 710; 98,000 compounds, 0.15% hits; growth inhibition, % at 100 µM; OD600 absorbance;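 active = growth inhibition above about 50% at one test dose, limit read from the data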;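 also: growth measured after 20 h incubation at 37 °C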
# M1 ag – activates the M1 muscarinic receptor; CHO-M1 cells, Fluo-4 calcium fluorescence, agonist mode; stronger effect = higher value; B-score at 10 µM; 64,000 compounds, 3% hits;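 active = fluorescence rise, raw or as B-score row- and column-corrected plate score, outside the 99.7% band of its plate's samples, either direction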
# AP ELISA ortho – orthogonal test for alternative complement pathway inhibitors | Human serum alternative complement pathway, LPS-coated ELISA, C3 deposition; tested in compound mixtures | inhibition, % at 5 µM | 62,000 compounds, 0.08% hits;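 active = inhibition above 30% in each of the two pooled mixtures holding the compound, so the lower value exceeds 30%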;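 also: 0% = serum in Mg-EGTA without compound and 100% = EDTA serum blank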
#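 Assay system: Human serum alternative complement pathway, C3 deposition on LPS-coated wells | Incubation: 1 h serum-compound exposure at 37 °C | Doses: 5 µM per compound in ten-compound mixtures | Read-out: Percent inhibition | Technique: ELISA with HRP anti-human C3 antibody, TMB substrate, absorbance 450 nm | Replication: Two pool placements per compound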
# M1 antagonist – antagonists of rat M1 muscarinic receptor; P08482; CHO-M1 cells, Fluo-4 calcium, ACh EC80 antagonist mode; stronger effect = lower value; B-score at 10 µM; 64,000 compounds, 3.4% hits;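 active = calcium fluorescence response, raw or row-and-column corrected B-score, differing from the plate sample mean either way at a set confidence level, mostly lower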
# Target sequence (P08482 whole entry, looked up): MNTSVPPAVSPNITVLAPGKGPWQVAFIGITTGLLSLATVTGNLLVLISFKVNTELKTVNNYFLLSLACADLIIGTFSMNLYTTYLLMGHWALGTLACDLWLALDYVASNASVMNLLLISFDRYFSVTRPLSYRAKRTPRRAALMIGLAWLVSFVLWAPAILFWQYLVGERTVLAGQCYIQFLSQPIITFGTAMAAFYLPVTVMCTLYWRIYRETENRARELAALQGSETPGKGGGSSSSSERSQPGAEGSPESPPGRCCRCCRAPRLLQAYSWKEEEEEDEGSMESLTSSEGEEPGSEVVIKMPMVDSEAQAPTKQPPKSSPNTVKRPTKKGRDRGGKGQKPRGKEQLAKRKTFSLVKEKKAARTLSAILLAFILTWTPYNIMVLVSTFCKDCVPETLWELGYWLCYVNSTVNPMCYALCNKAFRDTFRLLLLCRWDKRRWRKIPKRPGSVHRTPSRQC
# WNV protease inh – inhibitors of West Nile virus NS2B-NS3 protease | P06935 | WNV NS2B-NS3 protease, fluorogenic substrate Ex360/Em465; stronger effect = lower value | z-score (concentration not given with the values) | 65,000 compounds, 0.18% hits; in the data active = z-score below about -3
# Active calls of the source: *; . = not tested or not shown. This is a sample that favours compounds with a hit; in the whole collection about 5.2% have one here.
SMILES,tolC growth inh,Ecoli WT expand,M1 ag,AP ELISA ortho,M1 antagonist,WNV protease inh
CN1C(=O)N(CN2CCCCC2)C2C1N(C)C(=O)N2CN1CCCCC1 (stereo not given),-17.2,2.0,-0.111,9.2,-0.476,-11.6*
Cc1ccc(-c2nnc3sc(CCc4ccccc4)nn23)cc1,67.1*,-4.0,.,8.5,.,-0.1
O=c1c2c3c(sc2nc2n1CCCC2)CCCCC3,.,-5.0,.,.,.,.
C/C(CCc1oc2ccccc2c1-c1ccc(C)o1)=N/O,97.5*,8.0,0.351,2.5,0.0929,0.57
COc1ccc(S(=O)(=O)N(Cc2cccs2)C2CCCC2)cc1,65.8*,-2.0,1.38,17.4,0.183,-0.23
CCOc1cccc(SCc2noc(C(=O)NCC3CCCO3)c2C(=O)O)c1 (stereo not given),.,0.0,.,.,.,.
CC(C)c1nc(N2CCOCC2)c(C#N)c2c1CCCC2,64.9*,-2.0,-1.02,-5.7,-0.0387,1.18
Cc1cc(CN2CCN(CCC#N)CC2)c(O)c(C2(C)CCCCC2)c1,31.7,7.0,-0.272,-11.1,0.0447,0.49
O=C1C2CC=CCC2C(=O)N1c1n[nH]c(-c2ccccc2)n1 (stereo not given),.,-4.0,.,.,.,.
C=CCn1c(NC(=O)c2ccccc2)c(C#N)c2nc3ccccc3nc21,88.6*,.,20.5*,20.5,-0.7,-0.8
Cc1ccc(S(=O)(=O)n2nc(OC(=O)c3cccs3)cc2N)cc1,-10.9,-2.0,-0.0331,15.0,-0.0759,-6.4*
COc1ccccc1-c1noc(CCC(=O)Nc2cccc(C(F)(F)F)c2)n1,64.9*,-8.0,-0.086,0.7,-0.582,0.86
CCOC(=O)CCSc1nc2c(c(C(F)(F)F)c1C#N)CCC2,66.0*,0.0,1.05,-8.7,-1.87,1.58
CCC(=O)N1CCc2cc(S(=O)(=O)N3CCc4ccccc43)ccc21,-4.2,-12.0,-0.509,5.9,0,-0.12
COc1ccc(-c2nc(-c3cccc(C)c3)no2)cc1OC,-2.5,.,-0.924,9.6,-0.564,-0.52
COc1ccccc1N1CCN(C(=O)COc2ccc(C)cc2Br)CC1,69.5*,-9.0,-0.122,11.5,0.0514,-0.51
CCN(CCCNC(=O)CCc1nc(-c2ccc(C)cc2)no1)c1cccc(C)c1,90.9*,-16.0,-0.0177,10.6,-0.55,-1.03
C/C(=N/Oc1nc(C)cc(C)n1)c1ccc(F)cc1,.,7.0,.,.,.,.
Cn1c(=O)n(C/C=C/c2ccccc2)c(=O)c2c1nc1n2CCCN1c1ccc(F)cc1,34.7,-9.0,3.26,6.3,-0.0536,0.65
N#CCn1nnc(-c2ccc3c(c2)OCO3)n1,-4.1,2.0,0.621,15.9,0.439,-0.61
O=C(OCc1nnc(-c2ccccc2)o1)c1cn(-c2ccccc2)nc1-c1ccccc1,18.5,-24.0,-0.359,10.7,-0.18,0.6
Cn1nc(CC(=O)NC2CCCCCCCCCCC2)c2ccccc2c1=O,.,2.0,.,.,.,.
CCOC(=O)C1CCN(c2c(NC3CCCc4ccccc43)c(=O)c2=O)CC1 (stereo not given),-6.7,-4.0,0.364,7.2,0.039,-0.54
O=C(CSc1nnc(Cc2cccs2)n1Cc1ccco1)Nc1ccc(Cl)cc1Cl,94.7*,-24.0,-0.148,-6.8,-0.198,1.6
COc1ccc(NS(=O)(=O)c2ccc3oc(Nc4ccc5c(c4)OCCO5)nc3c2)cc1,79.3*,-11.0,-0.0445,7.4,0.0217,-0.13
SMILES,tolC growth inh,Ecoli WT expand,M1 ag,AP ELISA ortho,M1 antagonist,WNV protease inh
CCOC(=O)N1CCN(Cc2nc3c(c(=O)[nH]c(=O)n3C)n2Cc2cc(C)ccc2C)CC1,-0.9,-1.0,0.715,4.8,0.575,-0.61
Cn1cnnc1SCC(=O)N1c2ccccc2-c2c(ssc2=S)C1(C)C,-2.5,.,0.14,12.8,-1.95*,-1.15
O=C(NCc1cccnc1)C1CCCN(S(=O)(=O)c2ccccc2)C1 (stereo not given),0.0,2.0,-0.0644,-6.3,0.3,1.55
CCc1c(C)nc2cc(-c3ccc(OC)c(OC)c3)nn2c1N1CCCC1,9.6,-12.0,0.273,9.3,-0.461,1.47
c1cncc(-c2nc(N3CCCCCC3)c3ccccc3n2)c1,94.7*,0.0,0.0254,10.5,-0.802,-0.14
O=C(O)c1ccc2c(c1)N(Cc1ccccc1)C(=O)c1ccccc1S2=O (stereo not given),-23.5,4.0,-0.196,8.5,0.443,-0.41
S=C(c1ccc(-c2ccc(Cl)c(Cl)c2)o1)N1CCOCC1,64.6*,-5.0,-1.23,26.7,-0.677,1.07
O=C(C1CCCN(S(=O)(=O)c2ccc(F)cc2)C1)N(Cc1cccs1)C1CC1 (stereo not given),28.1,-7.0,-0.392,22.6,-0.402,1.45
CCNC(=S)NNC(=O)c1cc(-c2cc(C)ccc2C)nc2ccccc12,.,17.0,.,.,.,.
Cc1ccc(C(=O)NNC(=O)CSc2nnc(-c3ccncc3)n2-c2ccc(C)cc2)cc1,.,6.0,.,.,.,.
Cc1cccc(Cc2c(C)nc3c(C(=O)NCc4ccco4)cnn3c2C)c1,75.2*,7.0,1.18,17.5,0.0675,0.26
Cc1nn(C(=O)c2cc3sccc3[nH]2)c(C)c1C,-2.8,-6.0,-0.406,-2.7,0.0294,-0.2
CCCCSc1nc2c(c(C(F)(F)F)c1C#N)CCC2,.,2.0,.,.,.,.
COCCCn1c(=N)c(C(=O)NCc2ccc3c(c2)OCO3)cc2c(=O)n3ccccc3nc21,-3.8,-3.0,-0.771,4.8,-1.98,-1.04
CCOC(=O)C1=C(C)NC2=C(C(=O)CCC2)C1c1cn(Cc2ccc(Cl)cc2Cl)nc1-c1ccccc1 (stereo not given),.,-11.0,.,.,.,.
Cc1ccc(CNC(=O)CSc2c3c(nc4cc(Cl)ccc24)CCCC3)o1,.,-2.0,.,.,.,.
COc1ccc(CCNC(=O)CSc2nnc(-c3ccc(F)cc3)o2)cc1OC,1.9,-1.0,0.842,16.4,-0.0069,-6.1*
CS(=O)(=O)N1CCc2cc(-c3csc(NC(=O)Cc4cccs4)n3)ccc21,61.6*,-14.0,-0.0114,-11.6,0.238,0.27
O=C(OCCN1C(=O)c2ccccc2C1=O)c1cc(S(=O)(=O)N2CCOCC2)ccc1F,-5.0,-6.0,-0.842,23.5,0.0322,-3.11*
Cc1ccc(S(=O)(=O)N2CCN(C(=O)CCC(=O)N3CCc4ccccc43)CC2)cc1,11.0,.,1.11,19.8,-3.35*,-0.08
CCCCSc1nc2c(cnn2-c2ccc(Cl)cc2)c(=O)[nH]1,-25.5,-7.0,5.62*,1.8,0.247,-0.58
COCCCN1C(=O)C(=O)/C(=C(/O)c2ccccc2)C1c1ccc(N(C)C)cc1 (stereo not given),-5.2,4.0,-0.0127,9.4,-0.0627,-0.93
CCOC(=O)NC(=O)CN1C(=O)NC(C)(c2ccccc2)C1=O (stereo not given),-8.6,9.0,-0.0727,16.3,2.12*,-1.5
Cc1nc(N2CCN(Cc3ccccc3)CC2)nc2c1C(=O)CC(c1ccco1)C2 (stereo not given),79.2*,-8.0,-0.52,22.3,-0.0897,-0.2
CCNc1nc2c(c(=O)n(C)c(=O)n2C)n1Cc1ccc(Cl)cc1,4.3,.,2.56*,8.5,-0.715,-0.62
CC1=C(C(=O)OCC2CCCO2)C(c2ccc(C)o2)C2=C(CC(c3ccc(N(C)C)cc3)CC2=O)N1 (stereo not given),17.1,-8.0,5.57*,1.1,-0.241,-0.86
